{"source": "paper PMC6689761", "about": "(International Journal of Nanomedicine, 2019)", "key": {"[1]": {"assay": "PK and biodistribution in rats after IM injection", "assay_type": "in vivo, Sprague-Dawley rats", "conditions": "rat"}, "[2]": {"system": "human monocyte-derived macrophages (MDMs)", "assay": "MTT cytotoxicity assay in MDMs", "assay_type": "cell-based", "conditions": "up to 100 µM, 4 days of exposure", "how_it_was_run": "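Monocytes plated at 80,000 cells/well and differentiated to macrophages. Exposed to 10–400 µM test compound or nanoformulation for 4 days. Washed, then MTT (5 mg/mL) added for 45 mins at 37°C. Formazan dissolved in DMSO and absorbance read at 490 nm. Values normalised to untreated cells; at least three biological replicates.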"}, "[3]": {"system": "human monocyte-derived macrophages (MDMs)", "assay": "Nanoparticle macrophage uptake and retention", "assay_type": "cell-based", "conditions": "100 µM"}, "[4]": {"assay_type": "in vivo, Sprague-Dawley rats", "conditions": "rat, IM", "how_it_was_run": "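Male Sprague-Dawley rats dosed IM (caudal thigh) at 45, 75 or 100 mg/kg FTC-equivalents. Cells from fresh blood, spleen and lymph nodes isolated, stored in 70% methanol and counted. Triphosphate separated from mono- and diphosphates on QMA cartridges, then dephosphorylated with type XA sweet potato acid phosphatase. Isotope-labelled lamivudine internal standard added after incubation (final 0.5 ng/mL). Mean±SEM, n=3–5.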"}, "[5]": {"system": "HIV-1ADA", "assay": "EC50 by HIV-1 RT activity in MDMs", "assay_type": "cell-based", "conditions": "HIV-1ADA MOI 0.1, HIV-1 RT activity", "how_it_was_run": "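Human MDMs pretreated 1 hr with 0.01–1000 nM test compound, then exposed to HIV-1ADA at MOI 0.1 for 4 hrs. RT activity measured in collected media. EC50 taken as 50% inhibitory concentration from nonlinear-regression concentration–response fits.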"}, "[6]": {"assay": "Aqueous solubility", "assay_type": "physicochemical", "conditions": "water, 24 hrs, room temperature", "how_it_was_run": "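Excess drug mixed in water 24 hrs at room temperature, spun 20,000× g for 10 mins. Supernatant quantified by reversed-phase UPLC on C18 at 1.0 mL/min. Parent run in 95% 20 mM ammonium acetate/5% ACN, pH 3.9, detected at 272 nm. Prodrug run in 90% methanol/10% water, detected at 280 nm. Peak areas compared with 0.05–50 µg/mL standards in methanol.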"}, "[7]": {"system": "HIV-1ADA", "assay": "Antiretroviral efficacy in drug-preloaded MDMs", "assay_type": "cell-based", "how_it_was_run": "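Human monocytes from HIV- and hepatitis-seronegative donors, elutriated and differentiated to MDMs. Cells exposed to 100 µM test drug or nanoformulation for 8 hrs, PBS-washed, then challenged with HIV-1ADA (MOI 0.1) for 18 hrs at times from 0 hr to 15 days after loading. Cultured 10 more days, medium changed every other day. Day-10 medium RT activity and p24 immunocytochemistry on 4% paraformaldehyde-fixed cells; uninfected and infected controls.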"}, "[8]": {"conditions": "reported value, no reference given; cited from earlier work"}}, "note": "Read-outs that look alike come from different tables or passages of the source.", "data": [{"substance": "2`-deoxy-5-fluoro-3`thiacytidine [FTC]", "values": [{"measurement": "FTC plasma level", "setting": "[1]; 45 mg/kg FTC-equivalents, day 1", "result": 25, "unit": "ng/mL"}, {"measurement": "FTC level in liver", "setting": "[1]; 45 mg/kg, day 7", "result": 2.6, "unit": "ng/g"}, {"measurement": "FTC level in lymph nodes", "setting": "[1]; 45 mg/kg, day 7", "result": 17, "unit": "ng/g"}, {"measurement": "FTC level in spleen", "setting": "[1]; 45 mg/kg, day 7", "result": 0, "unit": "ng/g"}, {"measurement": "FTC plasma level", "setting": "[1]; 45 mg/kg, day 7", "result": 0, "unit": "ng/mL"}, {"measurement": "FTC plasma level", "setting": "[1]; 75 mg/kg FTC-equivalents, day 1", "result": 34, "unit": "ng/mL"}, {"measurement": "FTC level in liver", "setting": "[1]; 75 mg/kg, day 7", "result": 14, "unit": "ng/g"}, {"measurement": "FTC level in lymph nodes", "setting": "[1]; 75 mg/kg, day 7", "result": 6, "unit": "ng/g"}, {"measurement": "FTC level in spleen", "setting": "[1]; 75 mg/kg, day 7", "result": 1.6, "unit": "ng/g"}, {"measurement": "FTC plasma level", "setting": "[1]; 75 mg/kg, day 7", "result": 3, "unit": "ng/mL"}, {"measurement": "FTC plasma level", "setting": "[1]; 100 mg/kg FTC-equivalents, day 1", "result": 52, "unit": "ng/mL"}, {"measurement": "FTC level in liver", "setting": "[1]; 100 mg/kg, day 7", "result": 0.6, "unit": "ng/g"}, {"measurement": "FTC level in lymph nodes", "setting": "[1]; 100 mg/kg, day 7", "result": 8, "unit": "ng/g"}, {"measurement": "FTC level in spleen", "setting": "[1]; 100 mg/kg, day 7", "result": 6, "unit": "ng/g"}, {"measurement": "FTC plasma level", "setting": "[1]; 100 mg/kg, day 7", "result": 1.4, "unit": "ng/mL"}, {"measurement": "FTC plasma levels compared to NMFTC treatment", "setting": "[1]; 2 hrs", "result": "several fold higher"}, {"measurement": "MDM viability (MTT)", "setting": "[2]", "result": "did not affect MDM viability"}, {"measurement": "highest intracellular FTC-TP concentration", "setting": "[3]; after 8 hrs", "result": 10, "unit": "pmol/10^6 cells"}, {"measurement": "intracellular drug levels", "setting": "[3]; uptake over 24 hrs", "result": "minimal detectable intracellular drug levels"}, {"measurement": "FTC-TP level in PBMCs", "setting": "[4]; 45 mg/kg, day 1", "result": 100, "unit": "fmol/10^6 cells"}, {"measurement": "FTC-TP level in PBMCs", "setting": "[4]; 45 mg/kg, day 7", "result": 6, "unit": "fmol/10^6 cells"}, {"measurement": "FTC-TP level in PBMCs", "setting": "[4]; 75 mg/kg, day 1", "result": 133, "unit": "fmol/10^6 cells"}, {"measurement": "FTC-TP level in PBMCs", "setting": "[4]; 75 mg/kg, day 7", "result": 7, "unit": "fmol/10^6 cells"}, {"measurement": "FTC-TP level in PBMCs", "setting": "[4]; 100 mg/kg, day 1", "result": 163, "unit": "fmol/10^6 cells"}, {"measurement": "FTC-TP level in PBMCs", "setting": "[4]; 100 mg/kg, day 7", "result": 8, "unit": "fmol/10^6 cells"}, {"measurement": "fold higher PBMC FTC-TP levels compared to NMFTC treatment", "setting": "[4]; 2 hrs", "result": "2–3 fold"}, {"measurement": "FTC-TP levels in lymph node cells", "setting": "[4]; day 1, across doses", "result": "4–7 fmol/10^6 cells"}, {"measurement": "FTC-TP levels in spleen", "setting": "[4]; day 1, across doses", "result": "6–13 fmol/10^6 cells"}, {"measurement": "FTC-TP levels in lymph node cells", "setting": "[4]; day 7, regardless of dose", "result": "1–2 fmol/10^6 cells"}, {"measurement": "FTC-TP levels in spleen", "setting": "[4]; day 7, regardless of dose", "result": "2–3 fmol/10^6 cells"}, {"measurement": "EC50", "setting": "[5]", "result": 79, "unit": "nM"}, {"measurement": "aqueous solubility", "setting": "[6]", "result": 134, "unit": "mg/mL"}, {"measurement": "inhibition of viral RT activity", "setting": "[7]; MDMs preloaded 100 µM 8 hrs, challenge at 24 hrs", "result": 30, "unit": "%"}, {"measurement": "HIV-1 p24 antigen staining", "setting": "[7]; by 12 hrs following treatment", "result": "HIV-1 p24+ cells were observed"}, {"measurement": "HIV-1 p24 antigen staining", "setting": "[7]; by day 1", "result": "no effect"}, {"measurement": "HIV-1 RT activity in pre-exposed MDMs", "setting": "[7]; challenge beyond day 1", "result": "did not have effect"}, {"measurement": "IC90", "setting": "[8]", "result": 0.014, "unit": "µg/mL"}, {"measurement": "reported 50% inhibitory concentration (IC50)", "setting": "[8]", "result": 0.008, "unit": "µg/mL"}]}]}
